In brackets after ≈: the same amount, converted by molar mass. Activity calls are given as the source filed them. No cut-off for these calls is given here.
Columns and labels:
P388 = test: Cytotoxicity against DBA/2 mouse P388 cells; type: functional, cell-based; conditions: DBA/2, P388
Method in brief: (§1)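 Cultured tumour and normal cell lines: P-388 (lymphoid neoplasm, DBA/2 mouse), A-549 (human lung carcinoma), HT-29 (human colon carcinoma) and CV-1 (monkey kidney fibroblast). Potency was expressed as approximate IC50 values in μg/ml.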

A549 = test: Cytotoxicity against human A549 cells; type: functional, cell-based; method in brief: as §1
Bacillus subtilis = test: Antimicrobial activity against Bacillus subtilis; type: functional, organism-based
HT-29 = test: Cytotoxicity against human HT-29 cells; type: functional, cell-based; method in brief: as §1
[1] = Cytotoxicity against african green monkey CV1 cells; type: cell-based; conditions: chlorocebus aethiops, cv-1; method in brief: as §1
Staphylococcus aureus = test: Antimicrobial activity against Staphylococcus aureus; type: functional, organism-based

Row | Compound | IC50 (P388) | IC50 (A549) | Activity (Bacillus subtilis) | Activity (HT-29) | Activity [1] | Activity (Staphylococcus aureus)
1 | CCC(CC(=O)O[C@H]1C[C@@H]2[C@@]3(C)CCC[C@](C)(CC)[C@@H]3CC[C@@]2(C)[C@@H]2CC=C(C(C)=O)[C@H](C=O)[C@@]12C)OC(C)=O (stereo partly drawn) | < 0.12 µg/mL | 0.25 µg/mL (≈ 0.449 µM) | Active | – | – | –
2 | CC[C@@]1(C)CCC[C@]2(C)[C@H]3C[C@H](OC(=O)CC(C)OC(C)=O)[C@]4(C)[C@@H](C=O)C(C(C)=O)=CC[C@H]4[C@]3(C)CC[C@@H]12 (stereo partly drawn) | 0.2 µg/mL (≈ 0.368 µM) | 0.2 µg/mL (≈ 0.368 µM) | – | Active | Active | –
3 | CCC(O)CC(=O)O[C@H]1C[C@H]2[C@]3(C)CC[C@H]4[C@@](C)(CC)CCC[C@]4(C)[C@H]3C[C@H](OC(C)=O)[C@]2(C)[C@@H](C=O)[C@@H]1C(C)=O (stereo partly drawn) | 0.5 µg/mL (≈ 0.87 µM) | 0.5 µg/mL (≈ 0.87 µM) | – | Active | Active | –
4 | CC[C@@]1(C)CCC[C@]2(C)[C@H]3C[C@H](OC(C)=O)[C@]4(C)[C@@H](C=O)[C@H](C(C)=O)[C@@H](OC(C)=O)C[C@H]4[C@]3(C)CC[C@@H]12 | 0.91 µg/mL (≈ 1.76 µM) | 0.88 µg/mL (≈ 1.7 µM) | Active | – | – | –
5 | CCC(=O)OC(CC)CC(=O)O[C@H]1C[C@@H]2[C@@]3(C)CCC[C@](C)(CC)[C@@H]3CC[C@@]2(C)[C@@H]2CC=C(C(C)=O)[C@H](C=O)[C@@]12C (stereo partly drawn) | < 0.12 µg/mL | 0.21 µg/mL (≈ 0.368 µM) | Active | – | – | –
6 | CCC(=O)O[C@H]1C[C@H]2[C@]3(C)CC[C@H]4[C@@](C)(CC)CCC[C@]4(C)[C@H]3C[C@H](OC(C)=O)[C@]2(C)[C@@H](C=O)[C@@H]1C(C)=O | 0.67 µg/mL (≈ 1.26 µM) | 0.67 µg/mL (≈ 1.26 µM) | Active | – | – | –
7 | CC[C@@]1(C)CCC[C@]2(C)[C@H]3C[C@H](OC(C)=O)[C@]4(C)[C@@H](C=O)[C@H](C(C)=O)[C@@H](O)C[C@H]4[C@]3(C)CC[C@@H]12 | 0.1 µg/mL (≈ 0.211 µM) | 0.1 µg/mL (≈ 0.211 µM) | – | Active | Active | –
8 | CC[C@@]1(C)CCC[C@]2(C)[C@H]3C[C@H](OC(C)=O)[C@]4(C)[C@@H](C=O)[C@H](C(C)=O)[C@@H](OC(=O)C[C@@H](C)O)C[C@H]4[C@]3(C)CC[C@@H]12 | 0.23 µg/mL (≈ 0.41 µM) | 0.66 µg/mL (≈ 1.18 µM) | Active | – | – | Active

From ChEMBL document CHEMBL1149738, “New cytotoxic scalarane sesterterpenes from the Dictyoceratid sponge Strepsichordaia lendenfeldi” (J Nat Prod, 1992)
